A short description of series [1]: Urinary recovery of IPdR and metabolites after a single oral dose of IPdR. Format: in vivo, human (patients with advanced malignancies). The note with it: patients receiving 2400 mg of IPdR. The gist of the method:
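Urine was collected pre-dose and then at each void over 24 h, with volumes recorded and aliquots stored at −80°C. Samples underwent liquid–liquid extraction and LC–MS/MS for IPdR, IdUrd, IP and IUra, with BrdUrd and BrUra as internal standards. Calibration covered 0.1–50 μM in patient pre-dose urine. Samples above 50 μM were diluted 1:10 and reanalyzed. The quantitation limit was 0.1 μM for IPdR and IdUrd and 0.25 μM for IP and IUra.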

Series [2] can be described thus: Safety assessment for 14 days after a single oral dose of IPdR. Format: in vivo, human (patients with advanced malignancies). The note with it: single oral dose 150-2400 mg, 10 patients, 14 days follow-up. The method in brief: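 After a single oral dose on day 1 (150–2400 mg), patients were followed for 14 days. Complete blood counts with differential and serum chemistries were done at baseline, day 2 and day 14, with grading by CTCAE v4.0. Significant toxicity was defined as a drug-related event within 14 days at grade ≥2 non-hematologic (excluding correctable electrolytes), grade ≥2 thrombocytopenia, or grade ≥3 anemia/leucopenia/neutropenia. Each next patient enrolled only after the prior one completed 2 weeks.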

For series [3] the following is noted: rats, oral IPdR, sustained for at least 6 hours; cited from earlier work.
The conditions of series [4]: mice, oral IPdR, sustained for at least 6 hours; cited from earlier work.
Series [5] can be described thus: Plasma pharmacokinetics after a single oral dose of IPdR. It counts as in vivo, human (patients with advanced malignancies). The method in brief:
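Patients received a single oral dose of 150, 300, 600, 1200 or 2400 mg, with one patient per level and 6 at 2400 mg. Blood was drawn pre-dose and at 5, 15, 30 min and 1, 2, 4, 10, 24 h, and plasma was kept at −80°C. After solvent deproteinization, IPdR, IdUrd, IP and IUra were measured by C18 LC–MS/MS. BrdUrd and BrUra served as internal standards, with calibration at 0.1–50 μM in control plasma.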

For series [6] the following is noted: athymic mice, ≤ 1500 mg/kg/day for 6 to 14 days; cited from earlier work.
The conditions of series [7]: rats, for 28 days; cited from earlier work.
Series [8] has as its system dihydropyrimidine dehydrogenase. The note with it: stated without reference; cited from earlier work.
The conditions of series [9]: clinical, reason for c.i.v. infusion; cited from earlier work.
A further series has as its system ovarian cancer. The note with it: patients with ovarian cancer, intraperitoneal IdUrd; cited from earlier work.
The subject of another series is tumor. The note with it: c.i.v. IdUrd; cited from earlier work.
The subject of the next series is anaplastic astrocytoma. The note with it: patients with anaplastic astrocytoma, radiation combined with IdUrd; cited from earlier work.

Values joined by “and” are separate entries in the source; they are usually repeats but may differ in a detail not shown here. Equal values may be shown once. Read-outs that look alike come from different tables or passages of the source.

The source of these data is article PMC3658146 (Clinical cancer research : an official journal of the …, 2013).

For the molecule `O=c1ncc(I)c[nH]1` [IP, 5-iodo-2-pyrimidinone], in series [1], the “detection in urine samples” value is “detectable”.
Consider `O=c1ncc(I)cn1[C@H]1C[C@H](O)[C@@H](CO)O1` [IPdR, 5-iodo-2-pyrimidinone-2′-deoxyribose], for which the “dose recovered in urine over 24 hours” value in series [1] (IPdR and metabolites) is “Twelve”. Further, in [1], the “detection in urine samples” value was “detectable”. The drug-related adverse events result in series [2] is reported as “no drug-related adverse events”. Also, the “plasma concentrations of IPdR” value in series [3] and in series [4] was greater than 100000 nM throughout. The “IPdR AUC” value turned out to be 3.4 μM-hr in [5] (plasma, single oral IPdR 150 mg, one patient); 8.3 μM-hr in series [5] (plasma, single oral IPdR 600 mg, one patient); 0.7 μM-hr in [5] (plasma, single oral IPdR 1200 mg, one patient); 15.6 μM-hr in series [5] (plasma, single oral IPdR 2400 mg, mean of 6 patients). Moreover, the maximum concentration (Cmax) was determined as 600 nM in series [5] (read-out: IPdR Cmax, plasma, single oral IPdR 150 mg, one patient); 930 nM in series [5] (read-out: IPdR Cmax, plasma, single oral IPdR 600 mg, one patient); 950 nM in series [5] (read-out: IPdR Cmax, plasma, single oral IPdR 1200 mg, one patient); 4300 nM in series [5] (read-out: IPdR Cmax, plasma, single oral IPdR 2400 mg, mean of 6 patients). Besides, the “toxicities after daily oral doses” value in series [6] is reported as “no significant toxicities”. For the same molecule, in series [7], the “tolerable dose for repeat dose studies” value is listed as 2000 mg/kg/day.
As to `O=c1[nH]cc(I)c(=O)[nH]1` [IUra, 5-iodouracil], in series [1], the “detection in urine samples” value was “detectable”. The “share of the metabolites measured in urine” value in series [1] (24 hours) is reported as 90 ± 13%. Moreover, in series [5] (human, plasma, oral, 2400 mg), the concentration at 10 hours is roughly 100000 nM. Also, the AUC amounted to 1 µM·h in series [5] (human, plasma, po, 150 mg); 4.5 µM·h in [5] (human, plasma, po, 300 mg); 17.2 µM·h in series [5] (human, plasma, po, 600 mg); 103 µM·h in series [5] (human, plasma, po, 1200 mg); 1060 µM·h in [5] (human, plasma, po, 2400 mg). Further, the peak concentration (Cmax) in series [5] (human, plasma, po, 150 mg) came to 200 nM; in series [5] (human, plasma, po, 300 mg), 800 nM; in [5] (human, plasma, po, 600 mg), 4500 nM; in series [5] (human, plasma, po, 1200 mg), 34200 nM; in series [5] (human, plasma, po, 2400 mg), 133000 nM. Further, the “time of peak IUra plasma level post IPdR administration” value in [5] (single oral IPdR 2400 mg) is 3.3 ± 1.0 hours and 3.3 (± 1.0) hours. The “effect on the enzyme dihydropyrimidine dehydrogenase” value in series [8] is reported as “inhibits”.
Consider `O=c1[nH]c(=O)n([C@H]2C[C@H](O)[C@@H](CO)O2)cc1I` [IdUrd, 5-iodo-2′-deoxyuridine, reference compound], for which the half-life result in series [9] is “in the order of minutes”; in series [5] (human, plasma, po, 2400 mg), 1.5 h. Moreover, the effect on ascites entry in the series on ovarian cancer is listed as “disappearance of ascites”. In addition, the “detection in urine samples” value in series [1] is “detectable”. In addition, the exposure (AUC) in series [5] (human, plasma, po, 150 mg) is 1.7 µM·h; in series [5] (human, plasma, po, 300 mg) it was 0.3 µM·h; in [5] (human, plasma, po, 600 mg), 3.2 µM·h; in [5] (human, plasma, po, 1200 mg), 4.7 µM·h; in series [5] (human, plasma, po, 2400 mg) it was 12.2 µM·h. The peak concentration (Cmax) in [5] (human, plasma, po, 150 mg) turned out to be 800 nM; in series [5] (human, plasma, po, 300 mg), 300 nM; in series [5] (human, plasma, po, 600 mg), 1800 nM; in [5] (human, plasma, po, 1200 mg), 2100 nM; in series [5] (human, plasma, po, 2400 mg), 4000 nM. For the same molecule, in series [5] (single oral IPdR 2400 mg, 6 patients, mean ± SD), the “time of peak IdUrd plasma level after IPdR administration” value stood at 1.67 ± 1.21 h. For the same molecule, the “patients with tumor shrinkage” value with tumor is listed as 6 out of 11. In the series with anaplastic astrocytoma, the median survival is 3.2 years. In the series on anaplastic astrocytoma, the “patients surviving at 5 years” value is 33%.
